Reference: ChEMBL document CHEMBL3351454, “Design, synthesis, antimicrobial evaluation and molecular docking studies of some new thiophene, pyrazole and pyridone derivatives bearing sulfisoxazole moiety” (2014)
In brackets after ≈: the same amount, converted by molar mass.

Experiments:
Assay type in all cases: functional
Streptococcus pneumoniae [1] = assay: Antimicrobial activity against Streptococcus pneumoniae RCMB 010010 assessed as absence of turbidity after 24 hrs; settings: RCMB 010010, 24 h
Summary of the method: (§1)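 Broth microdilution in Müller–Hinton broth. DMF stocks at 1000 µg/mL were diluted in broth to give twofold serial dilutions over 500–0.007 µg/mL. Bacterial inoculum was about 10^6 CFU/mL in 96-well plates, sealed and incubated at 37 °C for 24 h in a humid chamber. MIC was taken as the lowest concentration with no visible turbidity. DMF and uninoculated-medium controls were included. Only compounds giving zones >10 mm were tested.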

Escherichia coli [2] = assay: Antimicrobial activity against Escherichia coli RCMB 010052 assessed as inhibition zone at 5 mg/ml after 24 hrs; settings: RCMB 010052, 24 h, read-out: IZ
Summary of the method: (§2)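 Agar diffusion on nutrient agar seeded with 10^6 CFU/mL bacteria. Filter-paper disks were loaded with 100 µL of a 5 mg/mL compound solution in DMF, with a DMF-only control. Incubation was 37 °C for 24 h. Inhibition zone in mm (mean ± SD, triplicate plates) was measured beyond the 6 mm diameter.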

Klebsiella pneumoniae [3] = assay: Antimicrobial activity against Klebsiella pneumoniae RCMB 010093 assessed as inhibition zone at 5 mg/ml after 24 hrs; settings: for zone of inhibition at 5000 µg/mL: RCMB 010093, 24 h, read-out: IZ; summary of the method: as §2
Bacillus subtilis [4] = assay: Antimicrobial activity against Bacillis subtilis RCMB 010067 assessed as absence of turbidity after 24 hrs; settings: RCMB 010067, 24 h; summary of the method: as §1
Streptococcus pneumoniae [5] = assay: Antimicrobial activity against Streptococcus pneumoniae RCMB 010010 assessed as inhibition zone at 5 mg/ml after 24 hrs; settings: RCMB 010010, 24 h, read-out: IZ; summary of the method: as §2
[6] = test system: Staphylococcus epidermidis; assay: Antimicrobial activity against Staphylococcus epidermidis RCMB 010024 assessed as inhibition zone at 5 mg/ml after 24 hrs; settings: RCMB 010024, 24 h, read-out: IZ; summary of the method: as §2
Aspergillus fumigatus [7] = assay: Antifungal activity against Aspergillus fumigatus RCMB 02568 assessed as absence of turbidity after 48 hrs; settings: RCMB 02568, 48 h
Summary of the method: (§3)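 Broth microdilution in Sabouraud liquid medium. DMF stocks at 1000 µg/mL were diluted in broth to give twofold serial dilutions over 500–0.007 µg/mL. Fungal inoculum was about 10^4 CFU/mL in 96-well plates, sealed and incubated at 25 °C for 48 h in a humid chamber. MIC was taken as the lowest concentration with no visible turbidity. DMF and uninoculated-medium controls were included.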

Aspergillus fumigatus [8] = assay: Antifungal activity against Aspergillus fumigatus RCMB 02568 assessed as inhibition zone at 5 mg/ml after 48 hrs; settings: RCMB 02568, 48 h, read-out: IZ
Summary of the method: (§4)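 Disk diffusion on nutrient agar seeded with 10^4 CFU/mL fungus. Sterile filter-paper disks carried 100 µL of a 5 mg/mL DMF solution, and DMF alone served as control. Plates were incubated at 25 °C for 48 h. Mean inhibition zone in mm ± SD was read beyond the 6 mm diameter, in triplicate.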

Escherichia coli [9] = assay: Antimicrobial activity against Escherichia coli RCMB 010052 assessed as absence of turbidity after 24 hrs; summary of the method: as §1
Bacillus subtilis [10] = assay: Antimicrobial activity against Bacillis subtilis RCMB 010067 assessed as inhibition zone at 5 mg/ml after 24 hrs; settings: RCMB 010067, 24 h, read-out: IZ; summary of the method: as §2
Klebsiella pneumoniae [11] = assay: Antimicrobial activity against Klebsiella pneumoniae RCMB 010093 assessed as absence of turbidity after 24 hrs; summary of the method: as §1
Geotrichum candidum [12] = assay: Antifungal activity against Geotrichum candidum RCMB 05097 assessed as absence of turbidity after 48 hrs; settings: RCMB 05097, 48 h; summary of the method: as §3
[13] = test system: Staphylococcus epidermidis; assay: Antimicrobial activity against Staphylococcus epidermidis RCMB 010024 assessed as absence of turbidity after 24 hrs; settings: RCMB 010024, 24 h; summary of the method: as §1
[14] = test system: Syncephalastrum racemosum; assay: Antifungal activity against Syncephalastrum racemosum RCMB 05922 assessed as inhibition zone at 5 mg/ml after 48 hrs; settings: RCMB 05922, 48 h, read-out: IZ
Geotrichum candidum [15] = assay: Antifungal activity against Geotrichum candidum RCMB 05097 assessed as inhibition zone at 5 mg/ml after 48 hrs; settings: RCMB 05097, 48 h, read-out: IZ; summary of the method: as §4
[16] = test system: Syncephalastrum racemosum; assay: Antifungal activity against Syncephalastrum racemosum RCMB 05922 assessed as absence of turbidity after 48 hrs; settings: RCMB 05922, 48 h
Proteus vulgaris [17] = assay: Antimicrobial activity against Proteus vulgaris RCMB 010085 assessed as absence of turbidity after 24 hrs; summary of the method: as §1
Proteus vulgaris [18] = assay: Antimicrobial activity against Proteus vulgaris RCMB 010085 assessed as inhibition zone at 5 mg/ml after 24 hrs; summary of the method: as §2

Row | Compound | MIC (Streptococcus pneumoniae [1]) | zone of inhibition at 5000 µg/mL (Escherichia coli [2]) | zone of inhibition at 5000 µg/mL (Klebsiella pneumoniae [3]) | MIC (Bacillus subtilis [4]) | zone of inhibition at 5000 µg/mL (Streptococcus pneumoniae [5]) | zone of inhibition at 5000 µg/mL [6] | MIC (Aspergillus fumigatus [7]) | zone of inhibition at 5000 µg/mL (Aspergillus fumigatus [8]) | MIC (Escherichia coli [9]; RCMB 010052, 24 h) | zone of inhibition at 5000 µg/mL (Bacillus subtilis [10]) | MIC (Klebsiella pneumoniae [11]; RCMB 010093, 24 h) | MIC (Geotrichum candidum [12]) | MIC [13] | zone of inhibition at 5000 µg/mL [14] | zone of inhibition at 5000 µg/mL (Geotrichum candidum [15]) | MIC [16] | further results
1 | CCOc1ccc(N/N=C(\C#N)C(=O)Nc2ccc(S(=O)(=O)Nc3onc(C)c3C)cc2)cc1 | 1.95 µg/mL (≈ 4.04 µM) | 15.9 mm | 16.3 mm | 1.95 µg/mL (≈ 4.04 µM) | 19.6 mm | 17.6 mm | 3.9 µg/mL (≈ 8.08 µM) | 19.3 mm | 31.2 µg/mL (≈ 64.8 µM) | 20 mm | 31.2 µg/mL (≈ 64.8 µM) | 0.98 µg/mL (≈ 2.03 µM) | 7.81 µg/mL (≈ 16.2 µM) | 18.6 mm | 21.4 mm | 3.9 µg/mL (≈ 8.08 µM) | –
2 | CC1(C)S[C@@H]2[C@H](NC(=O)[C@H](N)c3ccccc3)C(=O)N2[C@H]1C(=O)O [AMPICILLIN] | 0.12 µg/mL (≈ 0.343 µM) | – | – | 0.24 µg/mL (≈ 0.687 µM) | 23.8 mm | 25.4 mm | – | – | – | 32.4 mm | – | – | 0.06 µg/mL (≈ 0.172 µM) | – | – | – | –
3 | Cc1noc(NS(=O)(=O)c2ccc(N)cc2)c1C [SULFISOXAZOLE] | 1.95 µg/mL (≈ 7.29 µM) | 15.2 mm | 18.2 mm | 0.98 µg/mL (≈ 3.67 µM) | 19.6 mm | 17.5 mm | 62.5 µg/mL (≈ 234 µM) | 15.1 mm | 62.5 µg/mL (≈ 234 µM) | 20.8 mm | 7.81 µg/mL (≈ 29.2 µM) | 15.6 µg/mL (≈ 58.5 µM) | 7.81 µg/mL (≈ 29.2 µM) | 13.2 mm | 16.8 mm | 125 µg/mL (≈ 468 µM) | –
4 | Cc1noc(NS(=O)(=O)c2ccc(NC(=O)/C(C#N)=C/c3ccco3)cc2)c1C | 15.6 µg/mL (≈ 37.9 µM) | 14.9 mm | 15 mm | 15.6 µg/mL (≈ 37.9 µM) | 16.9 mm | 16.2 mm | 125 µg/mL (≈ 303 µM) | 13.9 mm | 0.12 µg/mL (≈ 0.291 µM) | 17.4 mm | 0.12 µg/mL (≈ 0.291 µM) | 62.5 µg/mL (≈ 152 µM) | 31.2 µg/mL (≈ 75.8 µM) | 12.1 mm | 14.6 mm | 500 µg/mL (≈ 1210 µM) | –
5 | GENTAMICIN | – | – | – | – | – | – | – | – | – | – | – | – | – | – | – | – | MIC (Proteus vulgaris [17]): 0.24 µg/mL; inhibition zone (IZ) (Klebsiella pneumoniae [3]): 26.3 mm; MIC (Escherichia coli [9]): 1.95 µg/mL; MIC (Klebsiella pneumoniae [11]): 0.03 µg/mL; inhibition zone (IZ) (Proteus vulgaris [18]): 23.4 mm
6 | Cc1noc(NS(=O)(=O)c2ccc(NC(=O)c3c(Nc4ccccc4)sc(C#N)c3N)cc2)c1C | 62.5 µg/mL (≈ 123 µM) | 11.2 mm | 13.6 mm | 15.6 µg/mL (≈ 30.7 µM) | 15.2 mm | 14.2 mm | 31.2 µg/mL (≈ 61.4 µM) | 16.3 mm | 500 µg/mL (≈ 983 µM) | 17.4 mm | 125 µg/mL (≈ 246 µM) | 15.6 µg/mL (≈ 30.7 µM) | 125 µg/mL (≈ 246 µM) | 15.2 mm | 17.3 mm | 62.5 µg/mL (≈ 123 µM) | –
7 | Cc1noc(NS(=O)(=O)c2ccc(NC(=O)/C(C#N)=C/N(C)C)cc2)c1C | 1.95 µg/mL (≈ 5.01 µM) | 16.3 mm | 17.1 mm | 0.98 µg/mL (≈ 2.52 µM) | 20 mm | 18.2 mm | 7.81 µg/mL (≈ 20.1 µM) | 18.3 mm | 31.2 µg/mL (≈ 80.2 µM) | 21.4 mm | 15.6 µg/mL (≈ 40.1 µM) | 0.98 µg/mL (≈ 2.52 µM) | 7.81 µg/mL (≈ 20.1 µM) | 21.1 mm | 21.3 mm | 0.98 µg/mL (≈ 2.52 µM) | –
8 | COc1ccc(N/N=C(\C#N)C(=O)Nc2ccc(S(=O)(=O)Nc3onc(C)c3C)cc2)cc1 | 15.6 µg/mL (≈ 33.4 µM) | 15.9 mm | 20.2 mm | 0.98 µg/mL (≈ 2.09 µM) | 17.3 mm | 20.2 mm | 31.2 µg/mL (≈ 66.7 µM) | 16.3 mm | 31.2 µg/mL (≈ 66.7 µM) | 21.2 mm | 1.95 µg/mL (≈ 4.16 µM) | 1.95 µg/mL (≈ 4.16 µM) | 1.95 µg/mL (≈ 4.16 µM) | 18.6 mm | 19.8 mm | 3.9 µg/mL (≈ 8.32 µM) | –
9 | C[C@@H]1[C@H](O)[C@@H](C)/C=C/C=C/C=C/C=C/C=C/C=C/C=C/[C@H](O[C@@H]2O[C@H](C)[C@@H](O)[C@H](N)[C@@H]2O)C[C@@H]2O[C@](O)(C[C@@H](O)C[C@@H](O)[C@H](O)CC[C@@H](O)C[C@@H](O)CC(=O)O[C@H]1C)C[C@H](O)[C@H]2C(=O)O [AMPHOTERICIN B] | – | – | – | – | – | – | 0.12 µg/mL (≈ 0.13 µM) | 23.7 mm | – | – | – | 0.007 µg/mL (≈ 0.00758 µM) | – | 19.7 mm | 28.7 mm | 7.81 µg/mL (≈ 8.45 µM) | –
10 | Cc1noc(NS(=O)(=O)c2ccc(NC(=O)/C(C#N)=N/Nc3ccccc3)cc2)c1C | 62.5 µg/mL (≈ 143 µM) | 13.5 mm | 19.1 mm | 7.81 µg/mL (≈ 17.8 µM) | 15.5 mm | 19.8 mm | 15.6 µg/mL (≈ 35.6 µM) | 16.5 mm | 125 µg/mL (≈ 285 µM) | 18.4 mm | 3.9 µg/mL (≈ 8.89 µM) | 7.81 µg/mL (≈ 17.8 µM) | 1.95 µg/mL (≈ 4.45 µM) | 17.3 mm | 17.8 mm | 15.6 µg/mL (≈ 35.6 µM) | –
